From ChEMBL document CHEMBL2346541, “Synthesis and evaluation of quinazoline derivatives as phosphodiesterase 7 inhibitors” (Bioorg Med Chem, 2013)

Target: Phosphodiesterase 7 (Homo sapiens, UniProt Q13946+Q9NP56)
Assay: Inhibition of PDE7 catalytic domain (unknown origin) using [3H]-cAMP as substrate after 1 hr by scintillation proximity assay
Assay type: protein assay
Method in brief: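 Test compounds were dissolved in DMSO (10 mM stock) and run as a dilution series. It was stirred 1 h at room temperature, stopped with PDE SPA beads, settled 20 min and counted. Assays were run in triplicate, and IC50 was calculated.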

Row | Structure (SMILES) | IC50
1 | CC(C)c1nc(SCc2ccc(-c3ccccc3C#N)cc2)c2ccccc2n1 | > 100 µM
2 | Fc1ccc(CSc2nc(SCc3ccc(-c4ccccc4-c4nnn[nH]4)cc3)c3ccccc3n2)cc1 | 6.8 µM
3 | c1cc(-c2ccc(CSc3ncnc4ccccc34)cc2)cc(-c2nnn[nH]2)c1 | 8.2 µM
4 | O=[N+]([O-])c1ccc(CSc2nc(SCc3ccc(-c4ccccc4-c4nnn[nH]4)cc3)c3ccccc3n2)cc1 | 4.9 µM
5 | Cc1nc(SCc2ccc(-c3ccccc3-c3nn[nH]n3)cc2)c2ccccc2n1 | 11 µM
6 | Cc1nc(SCc2ccc(-c3cccc(-c4nnn[nH]4)c3)cc2)c2ccccc2n1 | 2.5 µM
7 | N#Cc1ccccc1-c1ccc(CSc2nc(SCc3ccc(F)cc3)nc3ccccc23)cc1 | > 100 µM
8 | CC(C)c1nc(SCc2ccc(-c3cccc(-c4nnn[nH]4)c3)cc2)c2ccccc2n1 | 0.89 µM
9 | c1ccc2c(SCc3ccc(-c4ccc(-c5nnn[nH]5)cc4)cc3)ncnc2c1 | 7.2 µM
10 | N#Cc1ccccc1-c1ccc(CSc2nc(SCc3ccccc3)nc3ccccc23)cc1 | ND(Insoluble)
11 | N#Cc1ccccc1-c1ccc(CSc2nc(SCc3ccc([N+](=O)[O-])cc3)nc3ccccc23)cc1 | > 100 µM
12 | CC(C)c1nc(SCc2ccc(-c3ccccc3C(=O)O)cc2)c2ccccc2n1 | 44 µM
13 | Clc1ccc(-c2nc(SCc3ccc(-c4ccccc4-c4nnn[nH]4)cc3)c3ccccc3n2)cc1 | 12 µM
14 | N#Cc1ccccc1-c1ccc(CSc2ncnc3ccccc23)cc1 | > 100 µM
15 | ClC(Cl)(Cl)c1nc(SCc2ccc(-c3ccccc3-c3nnn[nH]3)cc2)c2ccccc2n1 | 2.6 µM
16 | COc1cccc(CSc2nc(SCc3ccc(-c4ccccc4-c4nnn[nH]4)cc3)c3ccccc3n2)c1 | 3.3 µM
17 | N#Cc1ccccc1-c1ccc(CSc2nc(C(Cl)(Cl)Cl)nc3ccccc23)cc1 | > 100 µM
18 | Cc1nc(SCc2ccc(-c3ccc(-c4nnn[nH]4)cc3)cc2)c2ccccc2n1 | 8 µM
19 | COC(=O)c1ccccc1-c1ccc(CSc2nc(C(C)C)nc3ccccc23)cc1 | > 100 µM
20 | CC(C)c1nc(SCc2ccc(-c3ccc(C(=O)O)cc3)cc2)c2ccccc2n1 | 0.93 µM
21 | c1ccc(CSc2nc(SCc3ccc(-c4ccccc4-c4nnn[nH]4)cc3)c3ccccc3n2)cc1 | 7.1 µM
22 | CC(C)c1nc(SCc2ccc(-c3ccccc3-c3nn[nH]n3)cc2)c2ccccc2n1 | 0.77 µM
23 | c1ccc(-c2nnn[nH]2)c(-c2ccc(CSc3nc(SCc4ccc(-c5ccccc5-c5nnn[nH]5)cc4)c4ccccc4n3)cc2)c1 | ND(Insoluble)
24 | COC(=O)c1ccc(-c2ccc(CSc3nc(C(C)C)nc4ccccc34)cc2)cc1 | 33 µM
25 | CC(C)c1nc(SCc2ccc(-c3cccc(C(=O)O)c3)cc2)c2ccccc2n1 | 0.85 µM
26 | COC(=O)c1cccc(-c2ccc(CSc3nc(C(C)C)nc4ccccc34)cc2)c1 | > 100 µM
27 | COc1cc2c(SCc3ccc(-c4ccccc4-c4nnn[nH]4)cc3)nc(CCc3ccccc3)nc2c(OC)c1OC | 3.6 µM
28 | Cc1nc(SCc2ccc(-c3ccccc3C#N)cc2)c2ccccc2n1 | > 100 µM
29 | Brc1cc(Br)c2c(SCc3ccc(-c4cccc(-c5nnn[nH]5)c4)cc3)nc(CCc3ccccc3)nc2c1 | > 100 µM
